Results published in ChEMBL document CHEMBL2216753, “Novel 1,4-benzoxazine and 1,4-benzodioxine inhibitors of angiogenesis” (Eur J Med Chem, 2012).
Activity calls are given as the source filed them. No cut-off for these calls is given here.

Experiments:
[1] = organism: Gallus gallus; assay: Antiangiogenic activity in chicken embryo chorioallantoic membrane model at 250 nmol/disc after 3 days; format: functional, tissue-based
[2] = tested on: MAEC; assay: Antimigratory activity against mouse MAEC cell migration at 30 uM after 5 hrs by wound closure assay; format: functional
Outline: (§1)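 Confluent MAEC monolayers wounded with a 1.0-mm wide micropipette tip, then incubated in fresh medium with test compound. Wounds photographed after 5 h and width calculated from digital images. Mean ± SD of 2–4 independent experiments; Student t test, p < 0.05 significant.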

[3] = tested on: MAEC; assay: Antimigratory activity against mouse MAEC cell migration after 5 hrs by wound closure assay; format: functional, cell-based; outline: as §1
[4] = tested on: HMEC-1; assay: Antiangiogenic activity in human HMEC1 cells assessed as inhibition of tube formation after 4 to 6 hrs by matrigel assay; format: functional, cell-based
Outline: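 HMEC-1 (60,000 cells) seeded on matrigel (10 mg/mL) after 30 min gelling at 37 °C, in DMEM containing test compound; after 4–6 h cells photographed and tubes scored 0 (none) to 3 (maximal, like untreated control). Mean ± SD of 2–4 independent experiments; Student t test, p < 0.05 significant.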

[5] = Antiproliferative activity against bovine BAEC cells after 4 days by coulter counter method; format: functional, cell-based; conditions: Bos taurus, 96 h
[6] = tested on: HeLa; assay: Antiproliferative activity against human HeLa cells after 4 days by coulter counter method; format: functional, cell-based; conditions: 96 h
[7] = Cytotoxicity against human HMEC1 cells at 100 uM after 3 days by coulter counter method; format: cell-based; conditions: hmec-1, 72 h
Outline: (§2)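 Cells seeded at 10,000 cells per cm2; after 16 h, fresh medium with test compound added. Cells trypsinized and counted with a Coulter counter on day 4 (BAEC, HeLa, MCF-7) or day 7 (HMEC-1). Cytotoxicity (cell death) was judged after 3 days in culture. HMEC-1 grown in EGM-2 with supplements and growth factors.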

[8] = tested on: HeLa; assay: Cytotoxicity against human HeLa cells at 100 uM after 3 days by coulter counter method; format: cell-based; conditions: 72 h; outline: as §2
[9] = tested on: MCF7; assay: Cytotoxicity against human MCF7 cells at 100 uM after 3 days by coulter counter method; format: cell-based; conditions: mcf7, 72 h; outline: as §2
[10] = Antiproliferative activity against human HMEC1 cells after 7 days by coulter counter method; format: functional, cell-based; conditions: HMEC-1, 168 h
[11] = Cytotoxicity against bovine BAEC cells at 100 uM after 3 days by coulter counter method; format: cell-based, Bos taurus; conditions: cattle, 72 h; outline: as §2
[12] = tested on: MCF7; assay: Antiproliferative activity against human MCF7 cells after 4 days by coulter counter method; format: functional, cell-based; conditions: MCF7, 96 h
[13] = tested on: HeLa; assay: Cytotoxicity against human HeLa cells at 30 uM after 3 days by coulter counter method; format: cell-based; conditions: 72 h; outline: as §2
[14] = Cytotoxicity against bovine BAEC cells at 30 uM after 3 days by coulter counter method; format: cell-based, Bos taurus; conditions: cattle, 72 h; outline: as §2
[15] = tested on: MCF7; assay: Cytotoxicity against human MCF7 cells at 30 uM after 3 days by coulter counter method; format: cell-based; conditions: mcf7, 72 h; outline: as §2
[16] = Antimigratory activity against mouse MAEC cell migration at 10 uM after 5 hrs by wound closure assay; format: functional; outline: as §1
[17] = Cytotoxicity against human HMEC1 cells at 30 uM after 3 days by coulter counter method; format: cell-based; conditions: hmec-1, 72 h; outline: as §2

Structure (SMILES)	inhibition [1]	IC50 [5]	IC50 [6]	Activity [7]	Activity [8]	Activity [9]	IC50 [10]	Activity [11]	IC50 [12]	further results
CN1CC(C)(COc2ccc(C(=N)N)cc2)Oc2ccc(N(Cc3cccc(F)c3)C(=O)C(=O)O)cc21 (stereo unspecified)	inactive	–	–	–	–	–	–	–	–	–
CCOC(=O)C(=O)N(Cc1cccc(F)c1)c1ccc2c(c1)N(C)CC(C)(COc1ccc(C(=N)N)cc1)O2 (stereo unspecified)	Active	–	–	–	–	–	–	–	–	inhibition [2]: Active; inhibition [3]: Dose-dependent effect; inhibition [4]: Dose-dependent effect
CN1CC(C)(COc2ccc(C(=N)N)cc2)Oc2ccc(N(Cc3cc(F)cc(F)c3)C(=O)C(=O)O)cc21 (stereo unspecified)	inactive	–	–	–	–	–	–	–	–	–
N=C(N)c1ccc(OCC2COc3cc(N(Cc4ccccc4)C(=O)C(=O)O)ccc3O2)cc1 (stereo unspecified)	inactive	> 100 µM	> 100 µM	–	–	–	–	–	–	–
CN1CC(C)(COc2ccc(C(=N)N)cc2)Oc2ccc(N(Cc3ccc(F)c(F)c3)C(=O)C(=O)O)cc21 (stereo unspecified)	inactive	–	–	–	–	–	–	–	–	–
CCOC(=O)CN(Cc1ccc(F)cc1)c1ccc2c(c1)OC(C)(COc1ccc(C#N)cc1)CN2C (stereo unspecified)	–	50 µM	> 100 µM	Toxic	Toxic	Toxic	> 100 µM	Toxic	> 100 µM	–
CCOC(=O)CN(Cc1cc(F)cc(F)c1)c1ccc2c(c1)N(C)CC(C)(COc1ccc(C#N)cc1)O2 (stereo unspecified)	–	> 100 µM	> 100 µM	Toxic	Toxic	Toxic	> 100 µM	Toxic	> 100 µM	–
CCOC(=O)C(=O)N(Cc1cc(F)cc(F)c1)c1ccc2c(c1)N(C)CC(C)(COc1ccc(C(=N)N)cc1)O2 (stereo unspecified)	Active	11 µM	6.9 µM	Toxic	Toxic	Toxic	7.8 µM	Toxic	5.2 µM	Activity [13]: Non-toxic; Activity [14]: Non-toxic; Activity [15]: Non-toxic; inhibition [2]: Active; inhibition [3]: Dose-dependent effect; inhibition [4]: Dose-dependent effect; inhibition at 10 µM [16]: 50%; Activity [17]: Non-toxic
N=C(N)c1ccc(OCC2COc3ccc(N(Cc4ccccc4)C(=O)C(=O)O)cc3O2)cc1 (stereo unspecified)	inactive	> 100 µM	> 100 µM	–	–	–	–	–	–	–
CCOC(=O)C(=O)N(Cc1ccc(F)cc1)c1ccc2c(c1)OC(C)(COc1ccc(C(=N)N)cc1)CN2C (stereo unspecified)	Active	6.9 µM	14 µM	Toxic	Toxic	Toxic	7.6 µM	Toxic	6.3 µM	Activity [13]: Non-toxic; Activity [14]: Non-toxic; Activity [15]: Non-toxic; inhibition [2]: Active; inhibition [3]: Dose-dependent effect; inhibition [4]: Dose-dependent effect; inhibition at 10 µM [16]: 50%; Activity [17]: Non-toxic
CN1CC(C)(COc2ccc(C(=N)N)cc2)Oc2cc(N(Cc3ccc(F)cc3)C(=O)C(=O)O)ccc21 (stereo unspecified)	inactive	–	–	–	–	–	–	–	–	–
CN1CC(C)(COc2ccc(C(=N)N)cc2)Oc2cc(N(CC(=O)O)Cc3ccc(F)cc3)ccc21 (stereo unspecified)	inactive	–	–	–	–	–	–	–	–	–
CN1CC(C)(CO)Oc2cc(N(Cc3cc(F)cc(F)c3)C(=O)C(=O)O)ccc21 (stereo unspecified)	–	> 100 µM	> 100 µM	–	–	–	–	–	–	–
CN1CC(C)(COc2ccc(C(=N)N)cc2)Oc2ccc(N(CC(=O)O)Cc3ccc(F)c(F)c3)cc21 (stereo unspecified)	inactive	–	–	–	–	–	–	–	–	–
CN1CC(C)(COc2ccc(C(=N)N)cc2)Oc2cc(N(Cc3ccc(F)c(F)c3)C(=O)C(=O)O)ccc21 (stereo unspecified)	inactive	–	–	–	–	–	–	–	–	–
CN1CC(C)(COc2ccc(C(=N)N)cc2)Oc2cc(N(CC(=O)O)Cc3ccc(F)c(F)c3)ccc21 (stereo unspecified)	inactive	–	–	–	–	–	–	–	–	–

Structure (SMILES)	inhibition [1]	IC50 [5]	IC50 [6]	Activity [7]	Activity [8]	Activity [9]	IC50 [10]	Activity [11]	IC50 [12]	further results
CN1CC(C)(COc2ccc(C(=N)N)cc2)Oc2cc(N(CC(=O)O)Cc3cccc(F)c3)ccc21 (stereo unspecified)	inactive	–	–	–	–	–	–	–	–	–
Cc1cc(C)c(/C=C2\C(=O)Nc3ccccc32)[nH]1	–	–	–	–	–	–	–	–	–	inhibition [3]: Dose-dependent effect
CN1CC(C)(CO)Oc2cc(N(Cc3ccccc3)C(=O)C(=O)O)ccc21 (stereo unspecified)	–	> 100 µM	> 100 µM	–	–	–	–	–	–	–
CCOC(=O)CN(Cc1cc(F)cc(F)c1)c1ccc2c(c1)OC(C)(COc1ccc(C#N)cc1)CN2C (stereo unspecified)	–	25 µM	> 100 µM	Toxic	Toxic	Toxic	49 µM	Toxic	54 µM	–
CCOC(=O)CN(Cc1cccc(F)c1)c1ccc2c(c1)N(C)CC(C)(COc1ccc(C#N)cc1)O2 (stereo unspecified)	–	> 100 µM	> 100 µM	Toxic	Toxic	Toxic	> 100 µM	Toxic	> 100 µM	inhibition [3]: Dose-dependent effect
CN1CC(C)(COc2ccc(C(=N)N)cc2)Oc2cc(N(CC(=O)O)Cc3cc(F)cc(F)c3)ccc21 (stereo unspecified)	inactive	–	–	–	–	–	–	–	–	–
CCOC(=O)C(=O)N(Cc1ccc(F)cc1)c1ccc2c(c1)N(C)CC(C)(COc1ccc(C(=N)N)cc1)O2 (stereo unspecified)	Active	6.6 µM	14 µM	Toxic	Toxic	Toxic	8.4 µM	Toxic	5.5 µM	Activity [13]: Non-toxic; Activity [14]: Non-toxic; Activity [15]: Non-toxic; inhibition [2]: Active; inhibition [3]: Dose-dependent effect; inhibition [4]: Dose-dependent effect; inhibition at 10 µM [16]: 50%; Activity [17]: Non-toxic
CN1CC(C)(COc2ccc(C(=N)N)cc2)Oc2ccc(N(CC(=O)O)Cc3cccc(F)c3)cc21 (stereo unspecified)	inactive	–	–	–	–	–	–	–	–	–
CN1CC(C)(COc2ccc(C(=N)N)cc2)Oc2ccc(N(CC(=O)O)Cc3ccc(F)cc3)cc21 (stereo unspecified)	inactive	–	–	–	–	–	–	–	–	–
CCOC(=O)C(=O)N(Cc1cccc(F)c1)c1ccc2c(c1)OC(C)(COc1ccc(C(=N)N)cc1)CN2C (stereo unspecified)	Active	6.5 µM	7.7 µM	Toxic	Toxic	Toxic	7.9 µM	Toxic	3.8 µM	Activity [13]: Non-toxic; Activity [14]: Non-toxic; Activity [15]: Non-toxic; inhibition [2]: Active; inhibition [3]: Dose-dependent effect; inhibition [4]: Dose-dependent effect; inhibition at 10 µM [16]: 50%; Activity [17]: Non-toxic
CN1CC(C)(COc2ccc(C(=N)N)cc2)Oc2ccc(N(CC(=O)O)Cc3cc(F)cc(F)c3)cc21 (stereo unspecified)	inactive	–	–	–	–	–	–	–	–	–
CN1CC(C)(COc2ccc(C(=N)N)cc2)Oc2cc(N(Cc3cccc(F)c3)C(=O)C(=O)O)ccc21 (stereo unspecified)	inactive	–	–	–	–	–	–	–	–	–
CCOC(=O)C(=O)N(Cc1ccc(F)c(F)c1)c1ccc2c(c1)N(C)CC(C)(COc1ccc(C(=N)N)cc1)O2 (stereo unspecified)	Active	7.4 µM	14 µM	Toxic	Toxic	Toxic	8.3 µM	Toxic	6.3 µM	Activity [13]: Non-toxic; Activity [14]: Non-toxic; Activity [15]: Non-toxic; inhibition [2]: Active; inhibition [3]: Dose-dependent effect; inhibition [4]: Dose-dependent effect; inhibition at 10 µM [16]: 50%; Activity [17]: Non-toxic
CN1CC(C)(COc2ccc(C(=N)N)cc2)Oc2cc(N(Cc3cc(F)cc(F)c3)C(=O)C(=O)O)ccc21 (stereo unspecified)	inactive	–	–	–	–	–	–	–	–	–
CN1CC(C)(COc2ccc(C(=N)N)cc2)Oc2ccc(N(Cc3ccc(F)cc3)C(=O)C(=O)O)cc21 (stereo unspecified)	inactive	–	–	–	–	–	–	–	–	–
CCOC(=O)C(=O)N(Cc1ccc(F)c(F)c1)c1ccc2c(c1)OC(C)(COc1ccc(C(=N)N)cc1)CN2C (stereo unspecified)	Active	4.9 µM	11 µM	Toxic	Toxic	Toxic	6.7 µM	Toxic	5.8 µM	Activity [13]: Non-toxic; Activity [14]: Non-toxic; Activity [15]: Non-toxic; inhibition [2]: Active; inhibition [3]: Dose-dependent effect; inhibition [4]: Dose-dependent effect; inhibition at 10 µM [16]: 50%; Activity [17]: Non-toxic
